Measured values taken from ChEMBL document CHEMBL1140898, “Targeting the fatty acid biosynthesis enzyme, beta-ketoacyl-acyl carrier protein synthase III (PfKASIII), in the identification of novel antimalarial agents” (J Med Chem, 2009).
pIC50: −log10 of the molar value.

What was measured:
[1] = tested on: Plasmodium falciparum; assay: Antimalarial activity against […] by [3H]hypoxanthine uptake; format: functional, organism-based
[2] = tested on: Plasmodium falciparum; assay: Antimalarial activity against […] by [3H]hypoxanthine uptake; format: functional, organism-based
[3] = Inhibition of Plasmodium falciparum KAS3 expressed in Escherichia coli assessed as transfer of [1-14C]acetyl-CoA to [1-14C]acetyl-ACP
Method in brief: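 Recombinant 6xHIS-tagged P. falciparum KASIII and 6xHIS-ACP expressed in E. coli and purified. Radiometric filter assay of [1-14C]-acetyl-CoA transfer to ACP, 25 min at 37 °C, quenched with 10% TCA. Product captured on P81 cellulose filters, washed with TCA and counted by scintillation. […] IC50 by variable-slope nonlinear regression, curves accepted at R2 >0.80.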

[4] = tested on: Plasmodium falciparum; assay: Antimalarial activity against Plasmodium falciparum TM91C235 by [3H]hypoxanthine uptake; format: functional, organism-based
[5] = Therapeutic index, ratio of IC50 for mice (Mus musculus) J774.G8 cells to IC50 for chloroquine-resistant Plasmodium falciparum W2; details: J774.G8 cells versus Plasmodium falciparum W2
[6] = Cytotoxicity against mouse J774.G8 cells after 72 hrs by MTS assay; format: cell-based
Method in brief: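 Murine J774 macrophage subclone G8 grown in DMEM with 10% fetal calf serum, 2 mM L-glutamine, 50 μg/mL gentamicin, 5% CO2, 37 °C. Seeded at 1 × 10^4 cells/well and left 24 h. Compound dilutions in medium or vehicle added, then 72 h exposure. MTS tetrazolium added for 1–2 h at 37 °C, OD read at 490 nm. Vehicle control values subtracted.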

SMILES | pIC50 [1] | pIC50 [2] | pIC50 [3] | pIC50 [4] | selectivity ratio [5] | pIC50 [6]
Oc1ccccc1SSc1ccccc1O | 4.83 | 4.82 | 5.72 | – | – | –
O=[N+]([O-])c1c(Cl)sc(Cl)c1S(=O)(=O)Nc1ccc(C(F)(F)F)cc1 | 4.81 | 4.79 | 6.55 | – | – | –
Nc1ccc(S(=O)(=O)c2cc(O)ccc2O)cc1 | 6.10 | 5.44 | 4.20 | 5.28 | > 472 | < 2.72
Cc1ccc(S(=O)(=O)c2ccccc2)cc1 | 4.45 | 4.16 | 3.80 | 3.95 | 1.9 | 3.87
Cc1cc(O)c(O)c(S(=O)(=O)c2ccc(N)cc2)c1 | 4.71 | 4.63 | 4.57 | 5.47 | 1.2 | 4.56
Cc1ccc(S(=O)(=O)c2cc(O)ccc2O)cc1 | 4.42 | 4.19 | 3.72 | 4.22 | > 29.6 | < 2.72
Cc1ccc(S(=O)(=O)c2ccc3ccccc3c2)cc1 | < 3.64 | < 3.64 | 4.27 | < 3.64 | – | < 2.75
c1ccc(SSc2ccccc2)cc1 | 5.30 | 5.17 | 6.19 | – | 12.4 | 3.91
O=C(O)c1ccc(NS(=O)(=O)c2ccccc2)cc1O | < 4.90 | < 4.90 | 5.30 | – | – | < 2.59
Oc1ccc2ccccc2c1SSc1c(O)ccc2ccccc12 | 5.14 | 5.18 | 6.89 | – | > 204 | < 2.85
Clc1ccc(SSSc2ccc(Cl)cc2)cc1 | 5.60 | 5.68 | 6.20 | – | – | –
Oc1ccc(Cl)cc1SSSc1cc(Cl)ccc1O | 5.64 | 5.85 | 6.28 | – | – | –
O=S(=O)(Nc1cccc(Cl)c1)c1ccccc1 | < 4.30 | < 4.30 | 3.71 | – | < 0.62 | 4.50
O=S(=O)(Nc1ccc(C(F)(F)F)cc1)c1cc(Cl)sc1Cl | < 4.30 | < 4.30 | 5.66 | – | – | –
C/C=C/CCCCCCCC(=O)NS(=O)(=O)c1ccc(N)cc1 | < 4.30 | < 4.30 | < 3.00 | – | – | –
Oc1ccc(S)cc1Cl | 5.28 | 5.33 | 5.55 | – | – | –
Oc1ccc(Sc2ccc(O)cc2O)c(O)c1 | < 4.30 | < 4.30 | 4.97 | – | – | –
O=S(=O)(c1ccc(O)cc1)c1cc(Cl)ccc1O | 4.41 | 4.34 | 3.94 | 4.09 | 2.3 | 3.97
Nc1ncc(S(=O)(=O)c2ccc(NO)cc2)s1 | 6.52 | < 4.26 | 4.66 | < 4.26 | – | –
CCOC(=O)c1cnccc1C | < 4.30 | < 4.30 | 5.31 | – | – | –
CC(CN)CCC(C)(O)C(N)=O (stereo unspecified) | 4.61 | 4.84 | 6.62 | – | – | –
C/C(=C/C(=O)OC(C)c1ccccc1)OP1(=O)OC(C)C(C)O1 (stereo unspecified) | 4.69 | < 4.30 | 4.59 | – | – | –

SMILES | pIC50 [1] | pIC50 [2] | pIC50 [3] | pIC50 [4] | selectivity ratio [5] | pIC50 [6]
COc1ccc(C(=O)CSS(=O)(=O)c2ccccc2)cc1 | 4.65 | 4.65 | 5.82 | – | – | –
Cc1cccc(C)c1/C=C/S(=O)(=O)c1ccccc1 | < 4.30 | < 4.30 | 3.35 | – | < 14 | 3.15
CC(C)(C)S(=O)(=O)CC(=O)c1ccc(Cl)cc1Cl | 4.34 | 4.08 | 4.20 | < 3.69 | > 19.3 | < 2.79
CCCCS(=O)(=O)CCOC(=O)c1ccc([N+](=O)[O-])cc1 | < 4.39 | < 4.39 | 6.49 | – | < 0.83 | 4.47
O=S(=O)(c1cccc(S(=O)(=O)c2cc(O)ccc2O)c1)c1cc(O)ccc1O | 4.59 | 5.15 | 4.42 | 5.35 | > 169 | < 2.93
C/C(=C/c1ccccc1)S(=O)(=O)c1ccccc1 | 4.55 | < 4.30 | 3.78 | – | < 4.1 | 3.69
Nc1ccc(S(=O)(=O)c2cc(O)c3ccccc3c2O)c(Cl)c1 | 8.00 | 5.26 | 6.89 | – | – | –
CC(C)c1ccc(S(=O)(=O)c2ccc(C(C)C)cc2)cc1 | 4.73 | 4.63 | 4.65 | 4.49 | 0.3 | 5.14
Cc1ccc(S/C=C/S(=O)(=O)Cc2ccccc2)cc1 | 5.52 | 5.24 | 6.28 | – | 0.15 | 6.07
O=[N+]([O-])c1cc(S(=O)(=O)Nc2cc(C(F)(F)F)cc(C(F)(F)F)c2)sc1Nc1cc(C(F)(F)F)cc(C(F)(F)F)c1 | 4.99 | 4.94 | 5.28 | – | – | –
O=c1ss/c(=N\c2ccccc2)n1-c1ccccc1 | 5.10 | 5.10 | 6.30 | – | – | –
Cc1ccc(SSSc2ccc(C)cc2)cc1 | 5.82 | 5.85 | 5.85 | – | – | –
Cc1ccc(S(=O)(=O)c2cc(O)c3ccccc3c2O)cc1 | 5.44 | 5.49 | 6.42 | – | > 1060 | < 2.50
Oc1ccc(Cl)cc1SSc1cc(Cl)ccc1O | 4.91 | 4.92 | 6.85 | – | – | –
Oc1c(Cl)cc(SSc2cc(Cl)c(O)c(Cl)c2Cl)c(Cl)c1Cl | 5.41 | 5.26 | 6.62 | – | – | –
O=C(CN1CCN(c2ccc(CO)c(Br)c2)CC1)c1ccc([N+](=O)[O-])o1 | 5.05 | 5.05 | 5.49 | – | – | –
NC1CCC(S(=O)(=O)c2cc(O)c3ccccc3c2O)CC1 (stereo unspecified) | 5.41 | 4.69 | 6.36 | – | 5.3 | 3.98
CC(=O)Nc1ccc(S(=O)(=O)c2ccc(NC(=O)c3ccccc3O)cc2)cc1 | 4.53 | 4.68 | 4.32 | 4.50 | > 77 | < 2.79
Nc1nc(O)c2cc(S(=O)(=O)c3ccc4ccccc4c3)ccc2n1 | 6.37 | 5.92 | 4.74 | 5.85 | > 2850 | < 2.55
Oc1ccc(Cl)cc1Sc1cc(Cl)ccc1O [FENTICLOR] | 4.69 | 4.67 | 5.51 | – | – | –
COc1ncnc(NS(=O)(=O)c2ccc(N)cc2)c1OC [SULFADOXINE] | 7.40 | 5.21 | < 3.00 | – | > 269 | < 2.79
C=C/C(C)=C/[C@@]1(C)SC(=O)C(C)=C1O [THIOLACTOMYCIN] | 4.30 | 4.30 | < 3.48 | – | – | –
